RGS4 inh: human RGS4 inhibition. HEK293 M3R/RGS4 inducible, Fluo-4 calcium flux; hits give high values; triggered by carbachol at its EC20. hit rate 0.45% among 310,000. P49798. B-score at 10 µM. AID 463165;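 active means B-score, a plate-corrected calcium signal, over three deviations above library mean, with baseline fluorescence within five deviations of library mean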;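 further: RGS4 expression induced by doxycycline in cells with stable M3 receptor; B-score is computed from the integrated fluorescence ratio over baseline after carbachol; higher B-score means a larger calcium signal and so more RGS4 inhibition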
RGS4 pot: potentiators or activators of RGS4; HEK293 M3R/inducible RGS4, carbachol calcium flux Fluo4; hits give low values; B-score at 10 µM; hit rate 0.92% among 310,000;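 active means B-score of the integrated calcium signal more than 4 SD below the library mean, with starting fluorescence not abnormally high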;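 further: negative B-score means reduced calcium response which marks RGS4 activation or potentiation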
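System: HEK293 FlpIn-TREx cells, stable M3R, doxycycline-inducible RGS4. Timing: overnight RGS4 induction, 30 min dye load 37 °C, 20 min compound RT. Also added: carbachol, ECmax concentration. Measured by: Fluo4 fluorescence kinetic imaging of calcium. Evaluation: integrated calcium ratio converted to B score.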
MrgX1 ag: human MrgX1 receptor agonism, primary screen. Q96LB2. MrgX1-HEK293 cells, Fluo-4 calcium fluorescence, agonist mode; hits give high values. B-score at 10 µM. hit rate 0.44% among 310,000;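 active means calcium response B-score plate-corrected fluorescence ratio at least 3 library SD, with starting fluorescence B-score inside 5 SD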
Target sequence (Q96LB2 whole entry, looked up): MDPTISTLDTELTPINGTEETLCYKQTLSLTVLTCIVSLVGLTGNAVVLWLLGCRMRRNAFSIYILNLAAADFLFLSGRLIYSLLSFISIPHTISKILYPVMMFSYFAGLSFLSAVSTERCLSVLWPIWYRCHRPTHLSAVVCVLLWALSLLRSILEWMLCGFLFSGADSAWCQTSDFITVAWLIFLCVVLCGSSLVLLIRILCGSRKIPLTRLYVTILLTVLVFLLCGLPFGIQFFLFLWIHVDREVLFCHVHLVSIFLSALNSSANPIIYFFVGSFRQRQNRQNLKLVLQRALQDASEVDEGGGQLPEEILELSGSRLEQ
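Test system: HEK293 cells stably expressing human MrgX1 receptor; amount: 15,000 cells per well; doses: compound delivered in addition one of three; times: overnight plating before 1 h dye loading; detection: Fluo-4 NW calcium-flux fluorescence, kinetic read; read-out basis: B-scored fluorescence response ratio; controls: positive and negative controls per plate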
MrgX1 allo act: human MrgX1 positive allosteric modulation, primary screen. Q96LB2. MrgX1-HEK293, Fluo-4 calcium flux, FDSS; hits give high values. B-score at 10 µM. hit rate 0.63% among 310,000;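 active means plate-corrected calcium response at least 3 library SD above typical, normal starting fluorescence, not activating the receptor alone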;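 further: compound read alongside a low EC10 to EC30 dose of BAM8-22 agonist; peak minus trough fluorescence over baseline measured at the second addition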
MrgX1 antag: blocks BAM8-22 activation of human MrgX1 receptor; Q96LB2; MRGX1-HEK293 calcium flux, Fluo-4, BAM8-22 antagonism; hits give low values; B-score at 10 µM; hit rate 1.3% among 310,000; AID 588676;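 active means calcium-response B-score plate-corrected more than 3 library SD below zero, starting fluorescence within 5 deviations, no agonist response on first addition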;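 further: peak minus trough fluorescence over baseline after final BAM8-22 challenge near maximal dose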
Numbers stand for hits; i = inactive; nt = not tested or not shown. A selection: hits, their analogues and other compounds. The true share with any hit is near 3.5%.

SMILES | RGS4 inh | RGS4 pot | MrgX1 ag | MrgX1 allo act | MrgX1 antag
NNC(=O)CNC(=O)c1cccc(Br)c1 | i | i | i | 6.51 | i
CCOC(=O)C(=Cc1ccc(F)cc1)C(=O)OCC | i | i | i | 7.5 | i
O=C(NCCc1ccccc1)c1cnn2c(C(F)F)cc(C3CC3)nc12 | i | i | i | i | i
CC(C)OCCCNC(=O)C(NS(=O)(=O)c1ccc2c(c1)c(=O)n(C)c(=O)n2C)c1ccccc1 (centres undefined) | i | i | i | i | i
Cc1cccc(C(=O)Oc2ccc(/C=N/O)cc2)c1 | i | i | i | 7.7 | i
C=CCn1c(COc2cc(C)ccc2C(C)C)nnc1SCC(=O)c1c(N)n(C)c(=O)n(C)c1=O | i | i | i | i | -4.7
O=C1S/C(=C\c2ccc(N3CCOCC3)o2)C(=O)N1Cc1c(F)cccc1Cl | i | i | 56 | i | i
Cc1ccc(C(=O)N2CCN(S(=O)(=O)c3ccc(Br)cc3)CC2)o1 | i | i | i | i | i
COc1cc2ncc(S(=O)(=O)c3ccccc3)c(N3CCCC(C)C3)c2cc1OC (centres undefined) | i | -7.28 | i | i | i
Nc1cc2c(cc1C(=O)c1cccc(Br)c1)OCCO2 | i | i | i | i | i
COc1ccc(CC(=O)N(C)CC(=O)Nc2cccc(F)c2)cc1S(=O)(=O)N1CCOCC1 | i | i | i | i | -5.3
Cc1cc(C)c(NC(=O)CC(C)(C)C)c(Cl)c1 | i | i | i | i | i
Cc1ccc(C(=O)Nc2c(N)nc(SCC(=O)Nc3cc(C)on3)[nH]c2=O)cc1 | i | i | i | i | -6.36
CNc1cccc2c1C(=O)c1ccccc1C2=O | i | i | i | i | i
CCN(CC)CCOC(=O)C1(c2ccccc2)CCOCC1 | i | -6.99 | i | i | i
Cc1cccc(Cc2nnc(CCC(=O)N(C)C3CCOC3)o2)c1 (centres undefined) | i | i | i | i | i
COc1ccc(C(=O)NNC(=S)NC(=O)c2ccc(F)cc2)cc1Br | i | i | i | i | i
CCn1c(CC(=O)Nc2ccc(C)cc2)nnc1SCC(=O)NCCc1ccccc1 | i | i | i | i | -5.5
O=C(NNC1=C(C(=O)C(F)(F)F)CCC1)c1ccccc1O | i | i | i | i | i
CCCN(Cc1ccc(N(CC)CC)cc1)CC1CC1 | i | -7.1 | i | i | i
Cc1ccc(-c2cc(-c3ccccc3Cl)[nH]n2)c(O)c1 | i | i | i | i | i
Cc1ccc(C(=O)NC2CCCCC2)cc1 | i | i | i | i | i
COP(=O)(OC)c1nc(-c2ccc([N+](=O)[O-])cc2)oc1N1CCCCC1 | i | i | 33 | i | i
CCC(c1nnnn1Cc1ccco1)N(Cc1ccccc1OC)Cc1cc2cc(C)ccc2[nH]c1=O (centres undefined) | i | i | i | i | i
NC(N)=NN=C1CCC(c2ccccc2)CC1 (centres undefined) | i | i | i | i | i
SMILES | RGS4 inh | RGS4 pot | MrgX1 ag | MrgX1 allo act | MrgX1 antag
O=C(COC(=O)CCCNC(=O)c1ccc(Cl)cc1)Nc1cc(Cl)c(Cl)cc1Cl | i | i | i | i | i
Cc1ccccc1S(=O)(=O)Cc1ccc(C(=O)NC(C)c2ccc3c(c2)OCCO3)o1 (centres undefined) | i | i | i | i | i
O=C(Nc1ccccc1)Nc1ccccc1NS(=O)(=O)c1cccs1 | i | i | i | i | i
CCOC(=O)Nc1ccc2c(CN3CCN(S(=O)(=O)c4ccccc4)CC3)cc(=O)oc2c1 | i | i | i | i | i
Cc1c2cnn(CC(=O)NCCN3CCOCC3)c(=O)c2c(C)n1Cc1ccc(F)cc1 | i | i | i | i | -5.81
Cc1ccccc1-c1nc(CS(=O)(=O)CC(=O)NCCN2CCCC2)c(C)o1 | i | i | i | i | i
CCCCCn1nnc2c(=O)oc3ccccc3c21 | i | i | i | i | i
O=C1OCCN1C(=O)[C@H]1[C@H](c2ccc(F)cc2)C(c2ccc(F)cc2)=NN1c1ccc(Br)cc1 | i | -9.23 | i | i | i
COc1ccc(S(=O)(=O)n2[nH]c(=O)c(CCO)c2C)c([N+](=O)[O-])c1 | i | i | i | 7.9 | i
CC(=O)OC1CC(C)N(C(=O)c2ccccc2)c2ccc(C)cc21 (centres undefined) | i | i | i | i | i
Nc1ccc(SCC(=O)Nc2cccc([N+](=O)[O-])c2)cc1 | i | i | i | i | i
CN1CCc2nc3ccc(Cl)cc3c(-c3ccccc3Cl)c2C1 | i | -8.64 | i | i | i

Screening results as filed in PubChem BioAssay.
